According to ChEMBL document CHEMBL1781970, “Synthesis and antiproliferative evaluation of 23-hydroxybetulinic acid derivatives” (Eur J Med Chem, 2011):

What was measured:
Assay type in all cases: functional, cell-based
HeLa = experiment: Antiproliferative activity against human HeLa cells after 72 hrs by MTT assay
Procedure, shortened: (§1)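 Cells grown in RPMI 1640 with 10% FBS and 1% penicillin-streptomycin at 37 °C, 5% CO2, then seeded overnight in 96-well plates. Test compounds were dissolved in DMSO (doxorubicin control in PBS) and given at various concentrations for 72 h at 37 °C. MTT (5 mg/mL in PBS) was added for 4 h and OD read at 570 nm. IC50 was taken from dose-response curves; mean ± SD, ≥3 independent experiments.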

MCF7 = experiment: Antiproliferative activity against human MCF7 cells after 72 hrs by MTT assay; conditions: MCF7, 72 h; procedure, shortened: as §1
HepG2 = experiment: Antiproliferative activity against human HepG2 cells after 72 hrs by MTT assay; conditions: HepG2, 72 h; procedure, shortened: as §1
B16 = experiment: Antiproliferative activity against mouse B16 cells after 72 hrs by MTT assay; conditions: B16, 72 h; procedure, shortened: as §1
A-375 = experiment: Antiproliferative activity against human A375 cells after 72 hrs by MTT assay; conditions: A-375, 72 h; procedure, shortened: as §1

Row | Structure (SMILES) | IC50 (HeLa) | IC50 (MCF7) | IC50 (HepG2) | IC50 (B16) | IC50 (A-375)
1 | C=C(C)[C@@H]1CC[C@]2(C(=O)OC/C=C/CO)CC[C@]3(C)[C@H](CC[C@@H]4[C@@]5(C)CC[C@H](OC(C)=O)[C@@](C)(COC(C)=O)[C@@H]5CC[C@]43C)[C@@H]12 | 16.4 µM | 15.9 µM | 7.43 µM | > 100 µM | 5.72 µM
2 | C=C(C)[C@@H]1CC[C@]2(C(=O)NCCCCn3nnc(-c4ccccn4)n3)CC[C@]3(C)[C@H](CC[C@@H]4[C@@]5(C)CC[C@H](OC(C)=O)[C@@](C)(COC(C)=O)[C@@H]5CC[C@]43C)[C@@H]12 | 17.9 µM | 16.1 µM | 3.91 µM | 4.75 µM | 1.81 µM
3 | C=C(C)[C@@H]1CC[C@]2(C(=O)N3CCCCC3)CC[C@]3(C)[C@H](CC[C@@H]4[C@@]5(C)CC[C@H](OC(C)=O)[C@@](C)(COC(C)=O)[C@@H]5CC[C@]43C)[C@@H]12 | 69.2 µM | > 100 µM | 66.3 µM | > 100 µM | > 100 µM
4 | C=C(C)[C@@H]1CC[C@]2(C(=O)N3CCNCC3)CC[C@]3(C)[C@H](CC[C@@H]4[C@@]5(C)CC[C@H](OC(C)=O)[C@@](C)(COC(C)=O)[C@@H]5CC[C@]43C)[C@@H]12 | 18.8 µM | 4.89 µM | 17.7 µM | 13.1 µM | 18.8 µM
5 | C=C(C)[C@@H]1CC[C@]2(C(=O)NCCCCn3nnc(-c4ccccn4)n3)CC[C@]3(C)[C@H](CC[C@@H]4[C@@]5(C)CC[C@H](O)[C@@](C)(CO)[C@@H]5CC[C@]43C)[C@@H]12 | 46.3 µM | 17.7 µM | 48.3 µM | 66.9 µM | 30.6 µM
6 | C=CCN(CC=C)C(=O)[C@]12CC[C@@H](C(=C)C)[C@@H]1[C@H]1CC[C@@H]3[C@@]4(C)CC[C@H](O)[C@@](C)(CO)[C@@H]4CC[C@@]3(C)[C@]1(C)CC2 | 59 µM | 17.7 µM | 59.8 µM | 60.4 µM | 17.2 µM
7 | C=C(C)[C@@H]1CC[C@]2(C(=O)N3CCOCC3)CC[C@]3(C)[C@H](CC[C@@H]4[C@@]5(C)CC[C@H](O)[C@@](C)(CO)[C@@H]5CC[C@]43C)[C@@H]12 | 34.3 µM | 19.8 µM | 42 µM | 42.7 µM | 25.1 µM
8 | C=C(C)[C@@H]1CC[C@]2(C(=O)N3CCCCC3)CC[C@]3(C)[C@H](CC[C@@H]4[C@@]5(C)CC[C@H](O)[C@@](C)(CO)[C@@H]5CC[C@]43C)[C@@H]12 | 66.5 µM | 16.6 µM | 68.6 µM | 43.7 µM | 17.9 µM
9 | C=C(C)[C@@H]1CC[C@]2(C(=O)OC/C=C/CO)CC[C@]3(C)[C@H](CC[C@@H]4[C@@]5(C)CC[C@H](O)[C@@](C)(CO)[C@@H]5CC[C@]43C)[C@@H]12 | 44.4 µM | 36 µM | 38 µM | 19.1 µM | 55.7 µM
10 | C=C(CO)[C@@H]1CC[C@]2(C(=O)OC(C)C)CC[C@]3(C)[C@H](CC[C@@H]4[C@@]5(C)CC[C@H](OC(C)=O)[C@@](C)(COC(C)=O)[C@@H]5CC[C@]43C)[C@@H]12 | 19.5 µM | 17.2 µM | 10.7 µM | 23.7 µM | 21.5 µM
11 | C=C(CO)[C@@H]1CC[C@]2(C(=O)OC(C)(C)C)CC[C@]3(C)[C@H](CC[C@@H]4[C@@]5(C)CC[C@H](OC(C)=O)[C@@](C)(COC(C)=O)[C@@H]5CC[C@]43C)[C@@H]12 | 23.3 µM | 14.1 µM | 15.8 µM | 49.5 µM | 34.7 µM
12 | C=C(CO)[C@@H]1CC[C@]2(C(=O)OCC3CCCO3)CC[C@]3(C)[C@H](CC[C@@H]4[C@@]5(C)CC[C@H](OC(C)=O)[C@@](C)(COC(C)=O)[C@@H]5CC[C@]43C)[C@@H]12 (stereo not given in full) | 17.8 µM | 33.6 µM | 18.7 µM | 41.8 µM | 12.5 µM
13 | C=C(CO)[C@@H]1CC[C@]2(C(=O)OCCC(C)C)CC[C@]3(C)[C@H](CC[C@@H]4[C@@]5(C)CC[C@H](OC(C)=O)[C@@](C)(COC(C)=O)[C@@H]5CC[C@]43C)[C@@H]12 | 20.8 µM | 15.1 µM | 10.7 µM | 35.9 µM | 7.8 µM
14 | C=C(CO)[C@@H]1CC[C@]2(C(=O)N3CCOCC3)CC[C@]3(C)[C@H](CC[C@@H]4[C@@]5(C)CC[C@H](OC(C)=O)[C@@](C)(COC(C)=O)[C@@H]5CC[C@]43C)[C@@H]12 | 18.3 µM | 17.3 µM | 20.7 µM | 39.3 µM | 31.8 µM
15 | C=C(CO)[C@@H]1CC[C@]2(C(=O)N3CCCCC3)CC[C@]3(C)[C@H](CC[C@@H]4[C@@]5(C)CC[C@H](OC(C)=O)[C@@](C)(COC(C)=O)[C@@H]5CC[C@]43C)[C@@H]12 | 11 µM | 22.2 µM | 11.3 µM | 64.3 µM | 53.7 µM
16 | C=C(CO)[C@@H]1CC[C@]2(C(=O)N3CCC[C@H]3C(=O)OC)CC[C@]3(C)[C@H](CC[C@@H]4[C@@]5(C)CC[C@H](OC(C)=O)[C@@](C)(COC(C)=O)[C@@H]5CC[C@]43C)[C@@H]12 | 13.1 µM | 32 µM | 10 µM | 69 µM | 11.8 µM
17 | C=C(CO)[C@@H]1CC[C@]2(C(=O)OC(C)C)CC[C@]3(C)[C@H](CC[C@@H]4[C@@]5(C)CC[C@H](O)[C@@](C)(CO)[C@@H]5CC[C@]43C)[C@@H]12 | 22.3 µM | 16.6 µM | 21 µM | 38.6 µM | 21.2 µM
18 | C=C(CO)[C@@H]1CC[C@]2(C(=O)OC(C)(C)C)CC[C@]3(C)[C@H](CC[C@@H]4[C@@]5(C)CC[C@H](O)[C@@](C)(CO)[C@@H]5CC[C@]43C)[C@@H]12 | 30.7 µM | 16.4 µM | 22.7 µM | 84.1 µM | 42.7 µM
19 | C=C(CO)[C@@H]1CC[C@]2(C(=O)OCC3CCCO3)CC[C@]3(C)[C@H](CC[C@@H]4[C@@]5(C)CC[C@H](O)[C@@](C)(CO)[C@@H]5CC[C@]43C)[C@@H]12 (stereo not given in full) | 79.4 µM | 76.3 µM | 81.2 µM | 64.3 µM | 70.4 µM
20 | C=C(CO)[C@@H]1CC[C@]2(C(=O)OCCC(C)C)CC[C@]3(C)[C@H](CC[C@@H]4[C@@]5(C)CC[C@H](O)[C@@](C)(CO)[C@@H]5CC[C@]43C)[C@@H]12 | 20.9 µM | 12.5 µM | 34.6 µM | 51.2 µM | 17.9 µM
21 | C=C(C)[C@@H]1CC[C@]2(C(=O)N[C@@H](CCSC)C(=O)N[C@@H](CCSC)C(=O)OC)CC[C@]3(C)[C@H](CC[C@@H]4[C@@]5(C)CC[C@H](O)[C@@](C)(CO)[C@@H]5CC[C@]43C)[C@@H]12 | 44.4 µM | 66.1 µM | 23.1 µM | 20.4 µM | 26.8 µM
22 | C=C(C)[C@@H]1CC[C@]2(C(=O)N3CCC[C@H]3C(=O)N[C@@H](CCSC)C(=O)OC)CC[C@]3(C)[C@H](CC[C@@H]4[C@@]5(C)CC[C@H](O)[C@@](C)(CO)[C@@H]5CC[C@]43C)[C@@H]12 | 41.3 µM | 19.8 µM | 40.5 µM | 20.7 µM | 30.1 µM
23 | C=C(C)[C@@H]1CC[C@]2(C(=O)NCC(=O)N[C@@H](Cc3c[nH]c4ccccc34)C(=O)OC)CC[C@]3(C)[C@H](CC[C@@H]4[C@@]5(C)CC[C@H](O)[C@@](C)(CO)[C@@H]5CC[C@]43C)[C@@H]12 | 66.3 µM | > 100 µM | 46.8 µM | 44.4 µM | > 100 µM
24 | C=C(C)[C@@H]1CC[C@]2(C(=O)NCC(=O)N[C@@H](C)C(=O)O)CC[C@]3(C)[C@H](CC[C@@H]4[C@@]5(C)CC[C@H](O)[C@@](C)(CO)[C@@H]5CC[C@]43C)[C@@H]12 | 22.1 µM | 17.2 µM | 32.4 µM | 22.2 µM | 18.4 µM
25 | C=C(C)[C@@H]1CC[C@]2(C(=O)O)CC[C@]3(C)[C@H](CC[C@@H]4[C@@]5(C)CC[C@H](O)[C@@](C)(COC(=O)N6CCC(N7CCCCC7)CC6)[C@@H]5CC[C@]43C)[C@@H]12 | 12.5 µM | 9.95 µM | 18.5 µM | 7.25 µM | 9.23 µM
26 | C=C(C)[C@@H]1CC[C@]2(C(=O)N3CCC(N4CCCCC4)CC3)CC[C@]3(C)[C@H](CC[C@@H]4[C@@]5(C)CC[C@@H]6OC(=O)OC[C@@]6(C)[C@@H]5CC[C@]43C)[C@@H]12 | 20.6 µM | 17.6 µM | 10.3 µM | 8.69 µM | 20.4 µM
27 | C=C(C)[C@@H]1CC[C@]2(C(=O)NCCNC(=O)CCC(=O)O)CC[C@]3(C)[C@H](CC[C@@H]4[C@@]5(C)CC[C@H](OC(C)=O)[C@@](C)(COC(C)=O)[C@@H]5CC[C@]43C)[C@@H]12 | 72.9 µM | 51 µM | 76.1 µM | 82.6 µM | 59.5 µM
28 | C=C(C)[C@@H]1CC[C@]2(C(=O)O)CC[C@]3(C)[C@H](CC[C@@H]4[C@@]5(C)CC[C@H](O)[C@@](C)(CO)[C@@H]5CC[C@]43C)[C@@H]12 | 46.2 µM | 46.6 µM | 41.4 µM | 18.7 µM | 42 µM
